Bioassay records (PubChem)
M4 antag: antagonists of human muscarinic M4 receptor (CHRM4). CHO-hM4 cells, ACh EC80, Fluo-8 calcium fluorescence. inhibition, % at 3 µM. actives 0.73% (n = 360,000). AID 624125;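 active = inhibition above its plate's cutoff, the mean inhibition of sample wells plus 3 SD, cut at about 27% in these data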;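 note: 0% = acetylcholine EC80 with DMSO and 100% = DMSO without agonist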
Target sequence (P08173 whole entry, looked up): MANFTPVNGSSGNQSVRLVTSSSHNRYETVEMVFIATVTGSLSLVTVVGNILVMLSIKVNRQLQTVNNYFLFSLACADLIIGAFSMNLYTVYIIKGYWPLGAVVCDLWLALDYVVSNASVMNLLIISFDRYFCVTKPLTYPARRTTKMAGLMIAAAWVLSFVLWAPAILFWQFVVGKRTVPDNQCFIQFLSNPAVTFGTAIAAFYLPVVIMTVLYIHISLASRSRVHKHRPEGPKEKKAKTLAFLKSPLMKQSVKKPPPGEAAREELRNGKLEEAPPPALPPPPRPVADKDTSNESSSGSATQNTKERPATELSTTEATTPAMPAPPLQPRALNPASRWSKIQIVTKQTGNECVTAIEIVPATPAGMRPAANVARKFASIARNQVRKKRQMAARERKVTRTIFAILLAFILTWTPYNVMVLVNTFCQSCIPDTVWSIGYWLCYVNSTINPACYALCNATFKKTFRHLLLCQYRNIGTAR
M5 ag: agonists of human muscarinic M5 receptor (CHRM5) | CHO-K1 hM5 cells, Fluo-8 calcium fluorescence; 0% DMSO wells, 100% maximal acetylcholine response | activation, % at 3 µM | actives 0.19% (n = 360,000) | AID 624037;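 active = activation above the run's mean over test compounds plus 3 SD, cut at about 23% in these data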;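 note: signal is peak over basal fluorescence ratio across the kinetic read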
CHRM5 PAM: positive allosteric modulators of human muscarinic M5 receptor; P08912; CHO-K1 hM5, Fluo-8 calcium, ACh EC20 PAM; 0% = ACh EC20, 100% = ACh EC100; activation, % at 3 µM; actives 0.3% (n = 360,000); AID 624038;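 active = activation above the run cutoff, the mean activation of all test compounds plus 3 SD, cut at about 18% in these data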
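Measured by: Fluo-8 calcium fluorescence; material: human M5 receptor in CHO-K1 cells; schedule: Post-acetylcholine fluorescence recording 140 s; benchmarks: low control EC20 acetylcholine (0%), high control EC100 acetylcholine (100%); read-out: Max/basal fluorescence ratio as % of EC20–EC100 ACh window; compound: single dose, 3 µM nominal final test concentration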
CHRM4 PAM: positive allosteric modulators of human muscarinic M4 receptor. AID 624126. actives 0.4% (n = 360,000). P08173. CHO-K1 hM4/Gqi5, Fluo-8 calcium fluorescence, ACh EC20; 0% = ACh EC20, 100% = maximal ACh. activation, % at 3 µM;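 active = activation above its plate's cutoff, the mean activation of sample wells plus 3 SD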
CHRM5 antagonist: antagonists of human muscarinic M5 receptor (CHRM5). CHO-hM5 cells, Fluo-8 calcium fluorescence, ACh EC80. inhibition, % at 3 µM. actives 0.59% (n = 360,000). P08912;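 active = inhibition above a per-plate cutoff, the mean of that plate's test compounds plus 3 SD, cut at about 27% in these data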;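 note: 0% = acetylcholine EC80 with DMSO and 100% = DMSO without agonist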
CHRM4 agonist: CHRM4 agonism in calcium assay; CHO-K1 hM4/Gqi5, Fluo-8 calcium fluorescence; vehicle 0%, full acetylcholine response 100%; AID 624127; actives 0.14% (n = 360,000); P08173; activation, % at 3 µM;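 active = activation above the run mean over all test wells plus 3 SD, cut at about 32% in these data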;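 note: peak over basal fluorescence ratio per well then scaled between controls; 0% = DMSO wells and 100% = acetylcholine at EC100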
Numbers without * were called inactive. Hits are enriched below; roughly 1.9% of the tested compounds scored in any of these assays.

For Cc1ccc(CNC(=O)c2ccc(Cl)c(S(=O)(=O)N3CCCCC3)c2)cc1 the results were M4 antag -11, M5 ag 2, CHRM5 PAM -3, CHRM4 PAM -5, CHRM5 antagonist 0 and CHRM4 agonist 7.
For Cc1c(C(=O)NCCCN2CCCC2=O)oc2ccc(S(=O)(=O)N3CCOCC3)cc12 the results were M4 antag 7, M5 ag -3, CHRM5 PAM -1, CHRM4 PAM -3, CHRM5 antagonist 8 and CHRM4 agonist 2.
N#C/C(=N\Nc1ccc(S(=O)(=O)N2CCCCC2)cc1)C(N)=S was read as M4 antag 1, M5 ag 7, CHRM5 PAM -4, CHRM4 PAM -2, CHRM5 antagonist 3 and CHRM4 agonist 7.
`CCOC(=O)c1sc(NC(=O)c2ccc(Cl)s2)cc1C` gave M4 antag -2, M5 ag 1, CHRM5 PAM -3, CHRM4 PAM 4, CHRM5 antagonist -1 and CHRM4 agonist 1.
Screening CNC[C@H](Cc1ccccc1)NC[C@@H](Cc1cccc2ccccc12)NCCc1ccc(C)cc1 returned M4 antag 38*, M5 ag -2, CHRM5 PAM -10, CHRM4 PAM -1, CHRM5 antagonist 2 and CHRM4 agonist 24.
For S=C1NCC(c2ccccc2)S1 (stereo not drawn) the results were M4 antag -16, M5 ag -5, CHRM5 PAM 18*, CHRM4 PAM 13, CHRM5 antagonist 4 and CHRM4 agonist 1.
Screening COc1ccc(Oc2cn[nH]c2-c2ccc(O)cc2O)cc1 returned M4 antag 11, M5 ag 6, CHRM5 PAM 2, CHRM4 PAM 13, CHRM5 antagonist 0 and CHRM4 agonist 6.
For COc1ccc(NC2c3ccccc3C(=O)N2c2ccccn2)cc1Cl (stereo not drawn) the results were M4 antag 79*, M5 ag -3, CHRM5 PAM -16, CHRM4 PAM -15, CHRM5 antagonist 8 and CHRM4 agonist 1.
Screening COC(=O)C1=C(C(=O)OC)[C@@H]2Nc3ccccc3[C@@]23C[C@@H](C(=O)OC)N(C(=O)c2cccs2)C3=N1 returned M4 antag -13, M5 ag -2, CHRM5 PAM 3, CHRM4 PAM 25*, CHRM5 antagonist 13 and CHRM4 agonist 0.
O=C(Nc1nc2ccccc2s1)C1CCN(S(=O)(=O)c2cc([N+](=O)[O-])ccc2Cl)CC1 was read as M4 antag 33*, M5 ag -4, CHRM5 PAM -30, CHRM4 PAM -34, CHRM5 antagonist 39* and CHRM4 agonist 17.
For COc1ccc(N2CC(C(=O)N(C)CC(=O)Nc3ccc(Cl)c(C(F)(F)F)c3)CC2=O)c(OC)c1 (stereo not drawn) the results were M4 antag -12, M5 ag -1, CHRM5 PAM -6, CHRM4 PAM 3, CHRM5 antagonist 9 and CHRM4 agonist 3.
O=C(Nc1cccc(NC(=O)c2ccc(-c3ccc(Br)cc3)o2)c1)c1ccccc1 was read as M4 antag 4, M5 ag -3, CHRM5 PAM 7, CHRM4 PAM 23, CHRM5 antagonist 6 and CHRM4 agonist 1.
`O=C(CN1CCCCC1)N1c2ccccc2CCc2ccccc21` gave M4 antag 77*, M5 ag -6, CHRM5 PAM -18, CHRM4 PAM -22, CHRM5 antagonist 49* and CHRM4 agonist 1.
For Cc1cccc(C)c1NC(=O)CN(C)C(=O)c1ccc(OCc2ccccc2)cc1 the results were M4 antag -15, M5 ag 1, CHRM5 PAM 7, CHRM4 PAM 16*, CHRM5 antagonist -4 and CHRM4 agonist 1.
Screening Cc1scc2c1N(C(=O)CN1CCN(C)CC1)c1ccccc1NC2=O returned M4 antag 98*, M5 ag -1, CHRM5 PAM -18, CHRM4 PAM -18, CHRM5 antagonist 99* and CHRM4 agonist 1.
Screening CCOC(=O)c1c(NC(=O)CN2C(=O)NC(C)(c3ccc(OC(F)F)cc3)C2=O)sc(C)c1C (stereo not drawn) returned M4 antag 18, M5 ag 15, CHRM5 PAM 4, CHRM4 PAM 6, CHRM5 antagonist 17 and CHRM4 agonist 18.
`O=C(CN1CCc2ccccc2C1)Nc1ccc(F)cc1` gave M4 antag 3, M5 ag 4, CHRM5 PAM 3, CHRM4 PAM -3, CHRM5 antagonist 1 and CHRM4 agonist 1.
COc1ccccc1CCC(=O)N(C)CC(=O)Nc1ccc(F)cc1 was read as M4 antag 2, M5 ag -2, CHRM5 PAM 0, CHRM4 PAM 2, CHRM5 antagonist -4 and CHRM4 agonist 1.
For O/N=C\c1cnc(N2CCN(c3ccccc3)CC2)s1 the results were M4 antag -9, M5 ag -2, CHRM5 PAM 2, CHRM4 PAM 11, CHRM5 antagonist 2 and CHRM4 agonist 1.
`CC(=O)Nc1ccc(-n2c(=O)c3ccccc3c3ccccc3c2=O)cc1` gave M4 antag -10, M5 ag 1, CHRM5 PAM -6, CHRM4 PAM 19, CHRM5 antagonist 8 and CHRM4 agonist 2.
`Cn1nc(C(C)(C)C)cc1C(=O)NCc1cc(F)cc2c1OCOC2` gave M4 antag 23, M5 ag 7, CHRM5 PAM -28, CHRM4 PAM -12, CHRM5 antagonist 29* and CHRM4 agonist 20.
`O=C(NCC1CCN(Cc2cccc(Cl)c2)CC1)C1CCCN(c2ncnc3c2nc2n3CCCCC2)C1` (stereo not drawn) gave M4 antag 36*, M5 ag -9, CHRM5 PAM -14, CHRM4 PAM -12, CHRM5 antagonist 13 and CHRM4 agonist 8.
For COc1ccc(C2=NOC(Cn3nc(C(=O)NCc4ccc(OC(F)(F)F)cc4)cc3-c3ccccc3)C2)cc1 (stereo not drawn) the results were M4 antag 4, M5 ag 2, CHRM5 PAM -2, CHRM4 PAM -2, CHRM5 antagonist 9 and CHRM4 agonist 2.
`Cn1c(=O)oc2cc(S(=O)(=O)N3CCN(c4ccccc4F)CC3)ccc21` gave M4 antag -17, M5 ag -3, CHRM5 PAM -6, CHRM4 PAM 7, CHRM5 antagonist 8 and CHRM4 agonist 1.
For NCC/C=C1/c2ccccc2CSc2ccccc21 the results were M4 antag 23, M5 ag -13, CHRM5 PAM -43, CHRM4 PAM -14, CHRM5 antagonist 34* and CHRM4 agonist 7.
Screening CN(CC(=O)Nc1c(Cl)cccc1Cl)C(=O)CCC1CCCC1 returned M4 antag -6, M5 ag -5, CHRM5 PAM -4, CHRM4 PAM 3, CHRM5 antagonist 10 and CHRM4 agonist 1.
